Laboratory results: ChEMBL document CHEMBL1125203, “The synthesis and antiviral activity of some 4'-thio-2'-deoxy nucleoside analogues” (J Med Chem, 1991)
In brackets after ≈: the same amount, converted by molar mass.

Columns and labels:
[1] = Maximum plasma level was measured in mice.; assay type: ADME, organism-based; conditions: mouse, read-out: Max plasma level
[2] = Half life was measured in mice.; assay type: ADME, organism-based; conditions: mouse, in vivo
Mus musculus = assay: Toxicity of compound was measured after ip administration to mice.; assay type: organism-based; conditions: in vivo
MT4 [3] = assay: Minimum inhibitory concentration required to reduce cytopathogenicity of human immunodeficiency virus-1 (HIV-1) in MT-4 cells by 50%; No activity below ID50 observed; assay type: functional, cell-based
MT4 [4] = assay: Inhibitory dose required to reduce the viability of MT-4 cells by 50%; assay type: functional, Homo sapiens
Method in brief: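 Mock-infected MT-4 cells on the same plate as the HIV test, drug at 100, 10, 1 and 0.1 µM, triplicate wells. Growth inhibition assessed after 5 days by MTT uptake into viable cells, acidified propan-2-ol extraction and spectrophotometric reading.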

MRC5 [5] = assay: Minimum inhibitory concentration required to reduce cytopathogenicity of Herpes Virus-1 (HSV-1) in MRC -5 cells by 50%.; assay type: functional; conditions: Homo sapiens
Method in brief: (§1)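 Plaque reduction: confluent monolayers (HSV-2 in Vero, HSV-1 in MRC-5) infected and overlaid with nutrient agarose holding doubling drug dilutions. Plaques counted after 5 days as % of control, plotted against log concentration, and IC50 read from the plot.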

MRC5 [6] = assay: Minimum inhibitory concentration required to reduce cytopathogenicity of Varicella Zoster Virus (VZV) in MRC-5 cells by 50%.; assay type: functional; conditions: Homo sapiens
Vero [7] = assay: Minimum inhibitory concentration required to reduce cytopathogenicity of Herpes Virus-2 (HSV-2) in vero cells by 50%.; assay type: functional; conditions: Chlorocebus sabaeus; method in brief: as §1
Vero [8] = assay: Inhibitory dose required to reduce the viability of vero cells by 50%; assay type: functional, Chlorocebus sabaeus
MRC5 [9] = assay: Minimum inhibitory concentration required to reduce cytopathogenicity of Cytomegalovirus Virus (CMV) in MRC-5 cells by 50%.; assay type: functional; conditions: Homo sapiens
Method in brief: (§2)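 MRC-5 monolayers in 24-well panels, infected after 24 h and overlaid with 0.5% indubiose A37 medium containing drug at 10 and 100 µM. After 5 days, giant cells (plaques) stained with methylene blue and examined microscopically.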

MRC5 [10] = assay: Minimum inhibitory concentration required to reduce cytopathogenicity of cytomegalovirus (CMV) in MRC-5 cells by 50%.; assay type: functional; conditions: Homo sapiens; method in brief: as §2

Work on `O=c1[nH]c(=O)n([C@H]2C[C@H](O)[C@@H](CO)S2)cc1/C=C/Br` yielded a Cmax [1] greater than 50 µM, a half-life [2] of 2 h and a Toxicity (Mus musculus) greater than 40 mg/kg. For the same compound, the MIC50 (MT4 [3]) was “No activity”, the ID50 (MT4 [4]) was greater than 500 µM and the MIC50 (MRC5 [5]) was 0.6 µM (≈ 0.21 µg/mL). For the same compound, the MIC50 (MRC5 [6]) was 0.08 µM (≈ 0.0279 µg/mL), the MIC50 (Vero [7]) was 10 µM (≈ 3.49 µg/mL) and the ID50 (Vero [8]) was greater than 500 µM.
With `Cc1cn([C@@H]2C[C@H](O)[C@@H](CO)S2)c(=O)[nH]c1=O` the ID50 (MT4 [4]) was greater than 100 µM, the MIC50 (MRC5 [5]) was greater than 100 µM and the MIC50 (Vero [7]) was greater than 100 µM. For the same compound, the ID50 (Vero [8]) was greater than 100 µM.
With `Cc1cn(C2CC(N=[N+]=[N-])C(CO)S2)c(=O)[nH]c1=O` (stereo not given) the MIC50 (MT4 [3]) was “No activity”, the ID50 (MT4 [4]) was greater than 100 µM and the MIC50 (MRC5 [5]) was greater than 100 µM. It also gave an MIC50 (Vero [7]) greater than 100 µM and an ID50 (Vero [8]) greater than 100 µM.
Compound `O=c1[nH]c(=O)n([C@H]2C[C@H](O)[C@@H](CO)O2)cc1/C=C/Br` [BRIVUDINE] has an MIC50 (MRC5 [9]) greater than 100 µM, an MIC50 (MRC5 [5]) of 0.03 µM (≈ 0.00999 µg/mL) and an MIC50 (MRC5 [6]) of 0.02 µM (≈ 0.00666 µg/mL). It also gave an MIC50 (Vero [7]) of 12 µM (≈ 4 µg/mL) and an ID50 (Vero [8]) greater than 500 µM.
Work on `Nc1nc2c(ncn2COCCO)c(=O)[nH]1` [ACYCLOVIR] yielded an MIC50 (MRC5 [9]) of 100 µM (≈ 22.5 µg/mL), an MIC50 (MRC5 [5]) of 1.3 µM (≈ 0.293 µg/mL) and an MIC50 (Vero [7]) of 1.8 µM (≈ 0.405 µg/mL). It also gave an ID50 (Vero [8]) greater than 500 µM.
`O=c1[nH]c(=O)n([C@@H]2C[C@H](O)[C@@H](CO)S2)cc1/C=C/Br` showed an ID50 (MT4 [4]) greater than 500 µM, an MIC50 (MRC5 [5]) greater than 500 µM and an MIC50 (Vero [7]) greater than 500 µM.
For `Cc1cn([C@H]2C[C@H](O)[C@@H](CO)S2)c(=O)[nH]c1=O` [4'-THIOTHYMIDINE], the Cmax [1] was greater than 35 µM, the half-life [2] was 1 h and the Toxicity (Mus musculus) was greater than 40 mg/kg. The MIC50 (MT4 [3]) was “No activity”, the ID50 (MT4 [4]) was 1 µM and the MIC50 (MRC5 [5]) was 0.37 µM (≈ 0.0956 µg/mL). It also gave an MIC50 (MRC5 [6]) of 10 µM (≈ 2.58 µg/mL), an MIC50 (MRC5 [10]) of 0.98 µM (≈ 0.253 µg/mL) and an MIC50 (Vero [7]) of 2.3 µM (≈ 0.594 µg/mL). For the same compound, the ID50 (Vero [8]) was 7.1 µM.
